The values below come from ChEMBL document CHEMBL4823332, “Discovery and Development of Cyclic Peptide Inhibitors of CIB1” (ACS Med Chem Lett, 2021).

The test system of one series is MDA-MB-468. Briefly: Cytotoxicity against human MDA-MB-468 cells assessed as cell death at 30 uM incubated for 24 hrs by trypan blue assay. The format is functional.
Series [1] has as its target T1, Calcium and integrin-binding protein 1 (Homo sapiens, UniProt Q99828).
T1 sequence (Q99828 whole entry): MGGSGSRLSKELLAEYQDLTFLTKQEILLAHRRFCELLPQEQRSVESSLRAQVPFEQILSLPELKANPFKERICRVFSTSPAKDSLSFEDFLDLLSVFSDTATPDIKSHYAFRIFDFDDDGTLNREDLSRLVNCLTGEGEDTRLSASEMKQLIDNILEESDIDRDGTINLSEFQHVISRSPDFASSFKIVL
Briefly: Displacement of Alexa Fluor 647 labelled UNC10245092 peptide from CIB1 (unknown origin) preincubated for 20 mins followed by Alexa-CIB1 phage peptide addition and measured after 20 to 30 mins by TR-FRET assay.

Series [2] can be described thus: Cytotoxicity against human MDA-MB-231 cells assessed as cell death at 30 uM incubated for 24 hrs by trypan blue assay. The settings on record: mda-mb-231, 24 h. The format is cell-based.
Series [3] can be described thus: Stability in human MDA-MB-468 cell lysates assessed as compound remaining at 150 uM after 24 hrs by LCMS method. The settings on record: read-out: Stabilty. It is filed as ADME, subcellular. Put shortly: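 Peptides were incubated in MDA-MB-468 cell lysates at 37 °C.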

Starred links: 1 amine or outer side, 2 acyl side, 3 side chain; linkers in the order of their positions; H or OH if unused. Positions of bridges follow the written chain, without caps; N, C: chain ends. Non-standard residues stand in square brackets, D forms with d. Residues, ends and D or L forms follow the SMILES beside them. ξ: configuration not given here. *: point of attachment. NMeW = CN[C@@H](Cc1c[nH]c2ccccc12)C(=O)O; NH(CH2CH2O)2(CH2)6Cl = ClCCCCCCOCCOCCN*; Ala(2-furyl) = N[C@@H](Cc1ccco1)C(=O)O; NMeY = CN[C@@H](Cc1ccc(O)cc1)C(=O)O; Suc = O=C(CCC(=O)[*:2])[*:1]; hLeu = CC(C)CC[C@H](N)C(=O)O; ξhLeu = CC(C)CCC(N)C(=O)O; NMeA = CN[C@@H](C)C(=O)O; Nle = CCCC[C@H](N)C(=O)O

In the case of `CC[C@H](C)[C@@H]1NC(=O)[C@H](CC(C)C)NC(=O)[C@H](Cc2c[nH]c3ccccc23)NC(=O)[C@H](Cc2ccc(O)cc2)NC(=O)[C@@H]2CCCN2C(=O)[C@H](CCC(N)=O)NC(=O)[C@H](C)NC(=O)[C@H](Cc2ccc(O)cc2)NC(=O)CSC[C@@H](C(N)=O)NC(=O)[C@H](Cc2c[nH]c3ccccc23)NC(=O)[C@H](CC(N)=O)NC1=O` ({CH2CO}-YAQPYWLINWC-NH2; thioether N-11), the Activity with MDA-MB-468 was 2.7%; in series [2] it was 1.5%. The IC50 (commonly the concentration needed to halve the response being measured) in series [1] stood at 9 nM. Further, the remaining at 24 h, 150 µM in series [3] came out at 21.9%. As to `CC[C@H](C)[C@@H]1NC(=O)[C@H](CC(C)C)NC(=O)[C@H](Cc2c[nH]c3ccccc23)NC(=O)[C@H](C)NC(=O)[C@@H]2CCCN2C(=O)[C@H](CCC(N)=O)NC(=O)[C@H](CCCCN)NC(=O)[C@H](Cc2ccc(O)cc2)NC(=O)CSC[C@@H](C(N)=O)NC(=O)[C@H](Cc2c[nH]c3ccccc23)NC(=O)[C@H](CC(N)=O)NC1=O` ({CH2CO}-YKQPAWLINWC-NH2; thioether N-11), the IC50 in series [1] amounted to 470 nM. Still for that read-out and setting: the result for `CC[C@H](C)[C@@H]1NC(=O)[C@H](CC(C)C)NC(=O)[C@H](C)NC(=O)[C@H](Cc2ccc(O)cc2)NC(=O)[C@@H]2CCCN2C(=O)[C@H](CCC(N)=O)NC(=O)[C@H](CCCCN)NC(=O)[C@H](Cc2ccc(O)cc2)NC(=O)CSC[C@@H](C(N)=O)NC(=O)[C@H](Cc2c[nH]c3ccccc23)NC(=O)[C@H](CC(N)=O)NC1=O` ({CH2CO}-YKQPYALINWC-NH2; thioether N-11) reads 430 nM. On the same count and under the same terms, for `CC[C@H](C)[C@@H]1NC(=O)[C@H](C)NC(=O)[C@H](Cc2c[nH]c3ccccc23)NC(=O)[C@H](Cc2ccc(O)cc2)NC(=O)[C@@H]2CCCN2C(=O)[C@H](CCC(N)=O)NC(=O)[C@H](CCCCN)NC(=O)[C@H](Cc2ccc(O)cc2)NC(=O)CSC[C@@H](C(N)=O)NC(=O)[C@H](Cc2c[nH]c3ccccc23)NC(=O)[C@H](CC(N)=O)NC1=O` ({CH2CO}-YKQPYWAINWC-NH2; thioether N-11) the value was 15 nM.

With `CC(C)C[C@@H]1NC(=O)[C@H](Cc2c[nH]c3ccccc23)NC(=O)[C@H](Cc2ccc(O)cc2)NC(=O)[C@@H]2CCCN2C(=O)[C@H](CCC(N)=O)NC(=O)[C@H](CCCCN)NC(=O)[C@H](Cc2ccc(O)cc2)NC(=O)CSC[C@@H](C(N)=O)NC(=O)[C@H](Cc2c[nH]c3ccccc23)NC(=O)[C@H](CC(N)=O)NC(=O)[C@H](C)NC1=O` ({CH2CO}-YKQPYWLANWC-NH2; thioether N-11), in series [1], the IC50 is 170 nM. The same measure, in the same setting: for `CC[C@H](C)[C@@H]1NC(=O)[C@H](CC(C)C)NC(=O)[C@H](Cc2c[nH]c3ccccc23)NC(=O)[C@H](Cc2ccc(O)cc2)NC(=O)[C@@H]2CCCN2C(=O)[C@H](CCC(N)=O)NC(=O)[C@H](CCCCN)NC(=O)[C@H](Cc2ccc(O)cc2)NC(=O)CSC[C@@H](C(N)=O)NC(=O)[C@H](Cc2c[nH]c3ccccc23)NC(=O)[C@H](C)NC1=O` ({CH2CO}-YKQPYWLIAWC-NH2; thioether N-11) the value was 76 nM; for `CC[C@H](C)[C@@H]1NC(=O)[C@H](CC(C)C)NC(=O)[C@H](Cc2c[nH]c3ccccc23)NC(=O)[C@H](Cc2ccc(O)cc2)NC(=O)[C@@H]2CCCN2C(=O)[C@H](CCC(N)=O)NC(=O)[C@H](CCCCN)NC(=O)[C@H](Cc2ccc(O)cc2)NC(=O)CSC[C@@H](C(N)=O)NC(=O)[C@H](C)NC(=O)[C@H](CC(N)=O)NC1=O` ({CH2CO}-YKQPYWLINAC-NH2; thioether N-11), 7100 nM. For the compound `CC[C@H](C)[C@@H]1NC(=O)[C@H](CC(C)C)NC(=O)[C@H](Cc2c[nH]c3ccccc23)N(C)C(=O)[C@H](Cc2ccc(O)cc2)NC(=O)[C@@H]2CCCN2C(=O)[C@H](CCC(N)=O)NC(=O)[C@H](CCCCN)NC(=O)[C@H](Cc2ccc(O)cc2)NC(=O)CSC[C@@H](C(N)=O)NC(=O)[C@H](Cc2c[nH]c3ccccc23)NC(=O)[C@H](CC(N)=O)NC1=O` ({CH2CO}-YKQPY[NMeW]LINWC-NH2; thioether N-11), the IC50 in series [1] was 59 nM. The same measure, in the same setting: for `CC[C@H](C)[C@@H]1NC(=O)[C@H](CCCNC(=N)N)NC(=O)[C@H](Cc2c[nH]c3ccccc23)NC(=O)[C@H]([C@@H](C)O)NC(=O)[C@H](CO)NC(=O)[C@H](CCC(N)=O)NC(=O)[C@H](CCC(N)=O)NC(=O)[C@H](Cc2ccc(O)cc2)NC(=O)CSC[C@@H](C(N)=O)NC(=O)[C@H](Cc2c[nH]c3ccccc23)NC(=O)[C@H](CC(N)=O)NC1=O` ({CH2CO}-YQQSTWRINWC-NH2; thioether N-11) the value was 65 nM; for `CC[C@H](C)[C@@H]1NC(=O)[C@H](CC(N)=O)NC(=O)[C@H](Cc2c[nH]c3ccccc23)NC(=O)[C@H]([C@@H](C)CC)NC(=O)[C@@H]2CCCN2C(=O)[C@H]([C@@H](C)O)NC(=O)[C@H]([C@@H](C)O)NC(=O)[C@H](Cc2ccc(O)cc2)NC(=O)CSC[C@@H](C(N)=O)NC(=O)[C@H](Cc2ccccc2)NC(=O)[C@H](CCCNC(=N)N)NC1=O` ({CH2CO}-YTTPIWNIRFC-NH2; thioether N-11), 15 nM. On the same count and under the same terms, for `CC[C@H](C)[C@@H]1NC(=O)[C@H](CC(C)C)NC(=O)[C@H](Cc2c[nH]c3ccccc23)N(C)C(=O)[C@H](Cc2ccc(O)cc2)NC(=O)[C@@H]2CCCN2C(=O)[C@H](CCC(N)=O)NC(=O)[C@H](C)N(C)C(=O)[C@H](Cc2ccc(O)cc2)NC(=O)CSC[C@@H](C(N)=O)NC(=O)[C@H](Cc2c[nH]c3ccccc23)NC(=O)[C@H](CC(N)=O)NC1=O` ({CH2CO}-Y[NMeA]QPY[NMeW]LINWC-NH2; thioether N-11) the value was 54 nM; for `CC[C@H](C)[C@@H]1NC(=O)[C@H](CC(C)C)NC(=O)[C@H](Cc2c[nH]c3ccccc23)N(C)C(=O)[C@H](Cc2ccc(O)cc2)NC(=O)[C@@H]2CCCN2C(=O)[C@H](CCC(N)=O)NC(=O)[C@H](C)N(C)C(=O)[C@H](Cc2ccc(O)cc2)NC(=O)CSC[C@@H](C(N)=O)NC(=O)[C@H](Cc2c[nH]c3ccccc23)NC(=O)[C@H](Cc2ccco2)NC1=O` ({CH2CO}-Y[NMeA]QPY[NMeW]LI[Ala(2-furyl)]WC-NH2; thioether N-11), 190 nM; for `CC[C@H](C)[C@@H]1NC(=O)[C@H](CC(C)C)NC(=O)[C@H](Cc2c[nH]c3ccccc23)NC(=O)[C@H](Cc2ccc(O)cc2)NC(=O)[C@@H]2CCCN2C(=O)[C@H](CCC(C)C)NC(=O)[C@H](C)N(C)C(=O)[C@H](Cc2ccc(O)cc2)NC(=O)CSC[C@@H](C(N)=O)NC(=O)[C@H](Cc2c[nH]c3ccccc23)NC(=O)[C@H](Cc2ccco2)NC1=O` ({CH2CO}-Y[NMeA][hLeu]PYWLI[Ala(2-furyl)]WC-NH2; thioether N-11), 4200 nM. In the case of `CC[C@H](C)[C@@H]1NC(=O)[C@H](CC(C)C)NC(=O)[C@H](Cc2c[nH]c3ccccc23)N(C)C(=O)[C@H](Cc2ccc(O)cc2)NC(=O)[C@@H]2CCCN2C(=O)C(CCC(C)C)NC(=O)[C@H](C)N(C)C(=O)[C@H](Cc2ccc(O)cc2)NC(=O)CSC[C@@H](C(N)=O)NC(=O)[C@H](Cc2c[nH]c3ccccc23)NC(=O)[C@H](CC(N)=O)NC1=O` (stereo partly drawn) ({CH2CO}-Y[NMeA][ξhLeu]PY[NMeW]LINWC-NH2; thioether N-11), the IC50 in series [1] stood at 190 nM. For `CCCC[C@@H]1NC(=O)[C@H](Cc2ccc(O)cc2)NC(=O)CSC[C@@H](C(N)=O)NC(=O)[C@H](Cc2c[nH]c3ccccc23)NC(=O)[C@H](CC(C)C)NC(=O)[C@H]([C@@H](C)CC)NC(=O)[C@H](CC(C)C)NC(=O)[C@H](Cc2c[nH]c3ccccc23)NC(=O)[C@H](Cc2ccc(O)cc2)NC(=O)[C@@H]2CCCN2C(=O)[C@H](CCC(N)=O)NC1=O` ({CH2CO}-Y[Nle]QPYWLILWC-NH2; thioether N-11), the Activity in the series with MDA-MB-468 is 3.4%; in series [2], 1.1%. Besides, the IC50 in series [1] was found to be 59 nM. Moreover, in series [3], the remaining at 24 h, 150 µM turned out to be 62.2%. Turning to `CCCC[C@@H]1NC(=O)[C@H](Cc2ccc(O)cc2)NC(=O)CSC[C@@H](C(N)=O)NC(=O)[C@H](Cc2c[nH]c3ccccc23)NC(=O)[C@H](Cc2ccco2)NC(=O)[C@H]([C@@H](C)CC)NC(=O)[C@H](CC(C)C)NC(=O)[C@H](Cc2c[nH]c3ccccc23)NC(=O)[C@H](Cc2ccc(O)cc2)NC(=O)[C@@H]2CCCN2C(=O)[C@H](CCC(C)C)NC1=O` ({CH2CO}-Y[Nle][hLeu]PYWLI[Ala(2-furyl)]WC-NH2; thioether N-11), in series [1], the IC50 stood at 1500 nM. On the same count and under the same terms, for `CC[C@H](C)[C@@H]1NC(=O)[C@H](CC(C)C)NC(=O)[C@H](Cc2c[nH]c3ccccc23)NC(=O)[C@H](Cc2ccc(O)cc2)N(C)C(=O)[C@@H]2CCCN2C(=O)[C@H](CCC(C)C)NC(=O)[C@H](C)NC(=O)[C@H](Cc2ccc(O)cc2)N(C)C(=O)CSC[C@@H](C(N)=O)NC(=O)[C@H](Cc2c[nH]c3ccccc23)NC(=O)[C@H](CC(N)=O)NC1=O` ({CH2CO}-[NMeY]A[hLeu]P[NMeY]WLINWC-NH2; thioether N-11) the value was 1800 nM. On to `CSCC[C@H](NC(=O)[C@H](C)NC(=O)CNC(=O)[C@H](Cc1ccc(O)cc1)NC(=O)[C@H](C)NC(=O)[C@H](Cc1ccccc1)NC(=O)[C@H](CO)NC(=O)CNC(=O)CNC(=O)[C@H](CC(=O)O)NC(=O)[C@H](CCC(=O)O)NC(=O)[C@H](CCC(N)=O)NC(=O)[C@@H]1CCCN1C(=O)[C@H](CCCNC(=N)N)NC(=O)[C@H](CCCNC(=N)N)NC(=O)[C@H](CCCNC(=N)N)NC(=O)[C@H](CCC(N)=O)NC(=O)[C@H](CCCNC(=N)N)NC(=O)[C@H](CCCNC(=N)N)NC(=O)[C@H](CCCCN)NC(=O)[C@H](CCCCN)NC(=O)[C@H](CCCNC(=N)N)NC(=O)CNC(=O)CCC(=O)NCCOCCOCCCCCCCl)C(=O)N[C@@H](CCCCN)C(=O)N[C@@H](C)C(=O)N[C@@H](CC(C)C)C(=O)N[C@@H](C)C(=O)NCC(N)=O` ({NH(CH2CH2O)2(CH2)6Cl-Suc}-GRKKRRQRRRPQEDGGSFAYGAMKALAG-NH2), for which the Activity came out at 1.1% with MDA-MB-468 and 1.9% in series [2]. Also, the IC50 in series [1] is over 10000 nM. The remaining at 24 h, 150 µM in series [3] worked out at 0%. Take Ac-YKQPYWLINWA-NH2: in series [1], the IC50 is over 10000 nM.
